Sampled rows, rich in hits. Any-hit rate of the full collection: about 0.73%.
PKD1 kinase inh = inhibitors of human PKD1 kinase; inhibition, % (test concentration not listed); Q15139; 0.056% of 200,000 active; PKD1 kinase fluorescence polarization assay; in the data active means inhibition above about 50%
Arbovirus anti = antivirals against arbovirus infection. 0.37% of 200,000 active. arbovirus infection cell-based antiviral screen. inhibition, % at 10 µM; in the data active means inhibition above about 30%
TNAP act hi DEA = TNAP (human) activation, high acceptor; purified TNAP, CDP-star luminescence, 1 M DEA, 30 min; stronger effect = higher value; 0 = EDTA background, 1 = DMSO-only activity; activation factor at 20 µM; P05186; 200,000 tested, under 10 active;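 active means activation factor at least 2 at 20 µM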
Target sequence (P05186 whole entry, looked up): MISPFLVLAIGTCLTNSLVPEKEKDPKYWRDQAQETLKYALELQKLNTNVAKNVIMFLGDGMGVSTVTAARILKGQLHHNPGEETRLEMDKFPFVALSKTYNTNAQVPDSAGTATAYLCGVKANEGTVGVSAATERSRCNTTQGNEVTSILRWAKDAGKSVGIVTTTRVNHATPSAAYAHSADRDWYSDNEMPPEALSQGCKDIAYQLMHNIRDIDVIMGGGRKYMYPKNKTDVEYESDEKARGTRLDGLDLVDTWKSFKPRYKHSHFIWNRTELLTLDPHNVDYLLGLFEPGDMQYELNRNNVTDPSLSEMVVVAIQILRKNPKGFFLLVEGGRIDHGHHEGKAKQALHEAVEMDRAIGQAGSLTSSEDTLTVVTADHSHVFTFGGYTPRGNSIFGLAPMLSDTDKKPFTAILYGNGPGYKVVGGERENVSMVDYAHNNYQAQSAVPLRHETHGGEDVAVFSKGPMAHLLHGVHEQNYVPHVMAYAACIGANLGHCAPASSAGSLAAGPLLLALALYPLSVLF
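Test system – human TNAP · Doses – 20 µM single point · Incubation – 30 min, room temperature · Signal – luminescent substrate turnover signal · Read-out basis – activation factor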
TNAP inh hi DEA = inhibitors of human TNAP at high phosphate acceptor concentration | 0.03% of 200,000 active | inhibition, % at 20 µM | purified TNAP, CDP-star luminescence, 1 M DEA | P05186;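 active means over 50% inhibition of tissue-nonspecific alkaline phosphatase at 20 µM in the single-dose screen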
TNAP inh no acc = blocks human TNAP activity with no phosphate acceptor present; AID 1012; purified TNAP, CDP-star luminescence, 30 min; inhibition, % at 20 µM; 0.26% of 200,000 active; P05186;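 active means tissue-nonspecific alkaline phosphatase inhibition above about 50% at 20 µM in the single-dose screen, limit read from the data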
PKD FP artifact = interferes with fluorescence polarization in PKD inhibitor counter-screen; shares compounds with PKD1 kinase inh; PKD1 FP assay interference counter-screen; inhibition, % at 10 µM; 85 tested, under 10 active; call rule not given here
Hits are given with their value; 0 = inactive; - = no result given.

SMILES	PKD1 kinase inh	Arbovirus anti	TNAP act hi DEA	TNAP inh hi DEA	TNAP inh no acc	others
Cc1nn(CCC#N)c2nc(C(F)(F)F)[nH]c(=O)c12	0	0	0	0	0
COc1ccc(C2=NOC(C(=O)NCc3ccco3)C2)cc1 (stereo unspecified)	0	0	0	0	0
O=C(N/N=C/C(Br)=C/c1ccccc1)c1cc(-c2ccco2)[nH]n1	0	0	0	0	0
COc1cccc(CN=C2Nc3ccccc3CS2)c1	0	30.1	0	0	0
Nc1nc2ccccc2n1/N=C/c1ccc([N+](=O)[O-])s1	52	0	0	0	0	PKD FP artifact=0
O=C(CN1CCCC1)Nc1c2c(nc3ccccc13)N(Cc1ccccc1)CC2	100	0	0	0	0	PKD FP artifact=0
O=C(CCCc1ccccc1)Nc1ccc2c(c1)OCCO2	0	0	0	0	0
COc1cc(C2=NOC(C(=O)NCc3ccco3)C2)cc(OC)c1OC (stereo unspecified)	111.6	0	0	0	0	PKD FP artifact=0
Cc1ccc(C(=O)NNC2=Nc3cccc4cccc2c34)cc1	54	0	0	0	0	PKD FP artifact=0
O=C(CSc1n[nH]c(-c2ccccc2Br)n1)NCCN1C(=O)CSC1=O	0	0	0	0	84.0
O=C(c1cc(-c2ccccc2)nc2ccccc12)N1CCN(c2ccccn2)CC1	93.2	0	0	0	0	PKD FP artifact=0
CC(/C=N/NC(=O)c1cc(-c2cccs2)[nH]n1)=C\c1ccccc1	0	0	0	0	0
Cc1ccc(NC(=O)/C=C\C(=O)NCC(=O)O)cc1	0	0	0	0	0
Cc1ccc(C(=O)C2=C(O)C(=O)N(c3ncccn3)C2c2cccc(Cl)c2)o1 (stereo unspecified)	-	-	0	0	0
NC(N)=NC(=O)c1nc(Cl)c(N)nc1N	80	0	0	0	0	PKD FP artifact=0
O=C(O)c1n[nH]c2ccccc12	0	0	0	0	0
NS(=O)(=O)c1ccc(CCNC(=O)COC(=O)/C=C/c2ccccc2Cl)cc1	0	0	0	0	0
Cc1ccc(NC(=O)C2CCN(S(=O)(=O)c3c(C)n[nH]c3C)CC2)nc1	0	0	0	0	55.3
CN(C)CCOc1ccc2c(c1)Sc1ccccc1CC2=O	59	0	0	0	0	PKD FP artifact=0
Cc1ccccc1-n1c(C)nnc1SCC(=O)N(C)C1CCS(=O)(=O)C1 (stereo unspecified)	0	0	0	0	0
Nc1nc2ccccc2n1/N=C/c1cccnc1	69	0	-	-	-	PKD FP artifact=0
COc1ccc(C=C2C(=O)c3ccccc3C2=O)cc1O	0	0	0	53.2	0
O=C1C2N=NN(CC(=O)N3N=C(c4ccccc4)CC3c3ccc([N+](=O)[O-])cc3)C2C(=O)N1c1ccccc1 (stereo unspecified)	0	0	0	0	0
CSc1nc(C)c(CCO)c(=O)[nH]1	0	30.6	0	0	0
Cc1ccc(-c2cc(C(=O)N/N=C/c3c(C)nn(-c4ccccc4)c3C)[nH]n2)cc1	0	0	0	0	83.4
SMILES	PKD1 kinase inh	Arbovirus anti	TNAP act hi DEA	TNAP inh hi DEA	TNAP inh no acc	others
Cc1ccc(-c2cc(C(=O)N/N=C/c3c(C)nn(-c4ccccc4)c3C)n[nH]2)s1	0	0	0	0	60.3
CCc1ccccc1OCC(=O)NC1CCCC1	0	0	0	0	0
O=C(c1cccnc1)n1nc(-c2ccco2)nc1NCc1cccs1	0	0	0	0	63.3
O=C(CSc1n[nH]c(-c2ccccc2Br)n1)NC(=O)NCc1ccco1	0	0	0	0	82.2
Cc1c(NC(=O)CCc2ccccc2)cccc1[N+](=O)[O-]	0	0	0	0	0
CCc1ccc(NC(=O)CC2C(=O)N(c3cccc(C)c3)C(=O)N2C2CC2)cc1 (stereo unspecified)	0	0	0	0	0
CSc1nc(C)c(CCOC(=O)c2ccccc2)c(=O)[nH]1	0	0	0	0	0
Cc1ccc(-n2c(-c3ccncc3)n[nH]c2=S)c(C)c1	0	0	0	0	0
Cc1[nH]c2ccccc2c1/C=N/NC(=O)c1cc(-c2cccs2)[nH]n1	0	0	0	0	81.4
CC(C)(C)c1ccc(S(=O)(=O)N2CCCCC2)cc1	0	0	0	0	0
CCc1nnc(NS(=O)(=O)c2ccc(NC(=S)NC(=O)/C=C/c3ccc(C(C)C)cc3)cc2)s1	0	0	0	0	0
CC(=O)Nc1ccnc(-c2cccnc2)n1	0	0	0	0	0
Nc1nnc(SCCCC(=O)c2ccc(F)cc2)s1	65	0	0	0	0	PKD FP artifact=0
Cc1noc(C)c1CSCc1ccc(Cl)cc1	0	0	0	0	0
COc1cc(C=C2C(=O)c3ccccc3C2=O)cc(OC)c1OC	0	0	0	0	0
O=C(c1cccc(C(F)(F)F)c1)N(c1ccccn1)C1CCCCC1	0	0	0	0	0
C=CCNC(=O)NC(=O)COC(=O)CNS(=O)(=O)c1ccc(F)c(F)c1F	0	0	0	0	0
CC(C)(C)NC(=O)NC(=O)CSc1n[nH]c(-c2ccccc2Br)n1	0	0	0	0	0
Cc1nnc(Nc2ccc3c(c2)OCO3)c2ccccc12	0	0	0	0	0
Cc1ccc(-c2csc3ncnc(NS(=O)(=O)c4ccc(Cl)cc4)c23)cc1	0	45.9	0	0	0
Clc1cncc(Cl)c1N/N=C/c1ccncc1	91.4	0	0	0	0	PKD FP artifact=0
CCOC(=O)C(NC(=O)c1cccc(Cl)c1)(OCc1ccc(F)cc1)C(F)(F)F (stereo unspecified)	0	48.8	0	0	0
Cn1cccc1/C=N/NC(=O)C12CC3CC(CC(C3)C1)C2	0	0	0	0	0
O=C(N/N=C\c1cccnc1)c1cc(-c2ccc(Cl)s2)[nH]n1	0	0	0	0	83.7
C=CCOc1cccc(C2C(C(=O)c3ccc(C)o3)=C(O)C(=O)N2c2nccs2)c1 (stereo unspecified)	76.0	0	0	0	0	PKD FP artifact=54.1
SMILES	PKD1 kinase inh	Arbovirus anti	TNAP act hi DEA	TNAP inh hi DEA	TNAP inh no acc	others
Cc1csc(NC(=O)c2ccc(C)c(S(=O)(=O)N3CCCCC3)c2)n1	0	31.0	0	0	0
O=C(Nc1cccc(Cl)c1)Nc1ccnc(-c2cccnc2)n1	0	34.4	0	0	0
COc1ccc(/C=N/NC(C)(C)C)c(OC)c1	0	0	0	0	0
Cc1c(N/N=C(\C#N)C(=O)c2ccccc2)c(=O)n(-c2ccccc2)n1C	54.9	0	0	0	0	PKD FP artifact=0
O=C1NCCCc2c1oc1ccc(O)cc21	100.2	0	0	0	0	PKD FP artifact=0
c1ccc(Cc2noc(CN3CCN(CCOc4ccccc4)CC3)n2)cc1	0	0	0	0	0
Cn1c(CSc2ncccn2)nnc1SCC(=O)N1CCCc2ccccc21	0	0	0	0	0
c1ccc(-c2n[nH]c3ccccc23)cc1	90.0	0	0	0	89.5	PKD FP artifact=0
Nc1nc2ccc([N+](=O)[O-])c(N)c2s1	97.0	0	0	0	0	PKD FP artifact=0
CN1CCN(c2ccccc2NC(=O)c2ccc(Br)o2)CC1	0	0	0	0	0
O=C(c1cc(-c2ccncc2)nc2ccccc12)N1CCN(c2ccccn2)CC1	0	0	0	0	0
